Here are results for 40 compounds from ChEMBL document CHEMBL4325827, “Bifidenone: Structure-Activity Relationship and Advanced Preclinical Candidate” (J Med Chem, 2018).

The structures appear in SMILES notation. Where only a bound is given, the exact number is not on record here.

The test system of series [1] is NCI-H460. In words: Antiproliferative activity against human NCI-H460 cells after 72 hrs by CellTiter 96 aqueous nonradioactive cell proliferation assay. The format is functional, cell-based. As to conditions: NCI-H460, 72 h; call rule not given here. The procedure, abridged: (§1)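 Antiproliferation in cultured tumour cells, at least 3 replicate wells per concentration per experiment. NCI-H460 came from ATCC. M14, NCI/ADR-RES, OVCAR-4, HCT-15, ACHN and SF-295 came from the National Cancer Institute. IC50 reported from single experiments where no SD is given.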

Series [2] has as its system M14. In words: Antiproliferative activity against human M14 cells after 72 hrs by CellTiter 96 aqueous nonradioactive cell proliferation assay. In kind it is functional, cell-based. As to conditions: M14, 72 h. In short, it runs like this: as §1
A short description of series [3]: Drug uptake in tumor of human NCI-H460 cells xenografted in Crl:NU(NCr)-Foxn1 nu mouse at 40 mg/kg, ip measured at 3 hrs post injection by LC-MS analysis. In kind it is ADME, organism-based, Neoplasm. Conditions: in vivo. The procedure, abridged: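 Male Nu/Nu mice, some bearing NCI-H460 or LOX-IMVI xenografts, given a single ip dose at 3 mL/kg. Organic vehicle components were dissolved first, with the aqueous part added gradually. Mice were euthanized at 1 h or 3 h. Cardiac blood was taken into NaEDTA/NaF plasma separator tubes. Quantification used loratadine internal standard against a spiked blank-plasma curve. Tumours were run as duplicate ~200 mg samples homogenized in 3% SDS and extracted twice with ethyl acetate, assuming 1 g tissue = 1 mL.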

For series [4], the system named is UO-31. In words: Antiproliferative activity against taxane-resistant human UO31 cells after 72 hrs by CellTiter 96 aqueous nonradioactive cell proliferation assay. The format is functional, cell-based. As to conditions: UO-31, 72 h.
The test system of series [5] is NCI/ADR-RES. In words: Antiproliferative activity against taxane-resistant human NCI/ADR-RES cells after 72 hrs by CellTiter 96 aqueous nonradioactive cell proliferation assay. The format is functional, cell-based. In short, it runs like this:
as §1

Series [6] has as its system ACHN. In words: Antiproliferative activity against taxane-resistant human ACHN cells after 72 hrs by CellTiter 96 aqueous nonradioactive cell proliferation assay. The format is functional, cell-based. In short, it runs like this:
as §1

Series [7] concerns EKVX. In words: Antiproliferative activity against taxane-resistant human EKVX cells after 72 hrs by CellTiter 96 aqueous nonradioactive cell proliferation assay. In kind it is functional, cell-based.
The subject of series [8] is HCT-15. In words: Antiproliferative activity against taxane-resistant human HCT15 cells after 72 hrs by CellTiter 96 aqueous nonradioactive cell proliferation assay. Conditions: HCT-15, 72 h. The format is functional, cell-based. In short, it runs like this: as §1
Series [9] deals with SF-295. In words: Antiproliferative activity against taxane-resistant human SF295 cells after 72 hrs by CellTiter 96 aqueous nonradioactive cell proliferation assay. In kind it is functional, cell-based. As to conditions: SF-295, 72 h. The procedure, abridged:
as §1

In series [10] the test system is OVCAR-4. In words: Antiproliferative activity against taxane-resistant human OVCAR4 cells after 72 hrs by CellTiter 96 aqueous nonradioactive cell proliferation assay. In kind it is functional, cell-based. As to conditions: OVCAR-4, 72 h. The procedure, abridged: as §1

With `C=CC[C@H]1C[C@]2([C@@H](C)Cc3ccc(OC)c(O)c3)OCOC2=CC1=O`, the IC50 in series [1] came to 80 nM; in series [2], 8 nM.

Consider `C=CC[C@H]1C[C@]2([C@@H](C)Cc3cnc(OC)c(OC)c3)OCOC2=CC1=O`, for which the IC50 in series [1] and in [2] was above 20000 nM each time.

Take `C=CC[C@H]1C[C@]2([C@@H](C)Cc3ccc(OC)c(C(=O)NC)c3)OCOC2=CC1=O`: the figures for the IC50 in [1] and in series [2] were 1100 nM and 1400 nM, respectively.

On to `C=CC[C@H]1C[C@]2(C(C)Cc3ccc(OC)c(OC(C)=O)c3)OCOC2=CC1=O` (stereo partly specified), for which the IC50 in [1] is 110 nM; in series [2] it was 16 nM.

Take `C=CC[C@H]1C[C@]2([C@@H](C)Cc3ccc(OC)nc3)OCOC2=CC1=O`: the values for the IC50 in series [1] and in [2] were 330 nM and 180 nM, respectively.

As to `C=CC[C@H]1C[C@]2([C@@H](C)Cc3ccc(OC)c(Cl)c3)OCOC2=CC1=O`, the results for the IC50 in series [1] and in series [2] were 640 nM and 240 nM, respectively.

Regarding `C=CC[C@H]1C[C@]2([C@@H](C)Cc3ccc(OC)c(N4CCOCC4)c3)OCOC2=CC1=O`, the IC50 in series [1] and in [2] was above 20000 nM throughout.

Consider `C=CC[C@H]1C[C@]2([C@@H](C)Cc3ccc(OC)c(NC(C)=O)c3)OCOC2=CC1=O`, for which the half-maximal inhibitory concentration (IC50) in series [1] amounted to 310 nM; in [2] it was 85 nM.

Take `C=CC[C@H]1C[C@]2([C@@H](C)Cc3cc(F)c(OC)cc3F)OCOC2=CC1=O`: the 50% inhibitory concentration (IC50) in series [1] turned out to be 59 nM; in series [2] it was 30 nM. Also, the Drug uptake result in series [3] is given as “Active”.

As for `C=CC[C@H]1C[C@]2(C(CC)Cc3ccc(OC)c(OC)c3)OCOC2=CC1=O` (mixture of isomers), the IC50 in [1] was 11000 nM; in series [2], 2600 nM.

On to `C=CC[C@H]1C[C@]2(CCc3ccc(OC)c(OC)c3)OCOC2=CC1=O`, for which the IC50 in series [1] worked out at 3200 nM; in [2], 2000 nM.

On to `C=CC[C@H]1C[C@]2(C(C)Cc3cc(C(N)=O)c(OC)cc3F)OCOC2=CC1=O` (stereo partly specified), for which the IC50 came to 330 nM in series [1] and 4 nM in series [2].

For the compound `C=CC[C@H]1C[C@]2([C@@H](C)Cc3cc(OC)c(OC)cc3F)OCOC2=CC1=O`, the values for the IC50 in series [1] and in [2] were 120 nM and 14 nM, respectively.

For the compound `C=CC[C@H]1C[C@]2([C@@H](C)Cc3ccc(OC(F)(F)F)cc3)OCOC2=CC1=O`, the IC50 in series [1] is 3800 nM; in series [2], above 20000 nM.

For `CC(=O)O[C@H]1C(=O)[C@@]2(C)[C@H]([C@H](OC(=O)c3ccccc3)[C@]3(O)C[C@H](OC(=O)[C@H](O)[C@@H](NC(=O)c4ccccc4)c4ccccc4)C(C)=C1C3(C)C)[C@]1(OC(C)=O)CO[C@@H]1C[C@@H]2O` [PACLITAXEL], the IC50 in series [4] was 240 nM; in series [5], above 9 µM; in series [6], 80 nM; in [7] it was 150 nM; in series [8] it was 190 nM; in series [9], 56 nM. For the same compound, in series [10], the IC50 was above 600 nM.

Consider `C=CC[C@H]1C[C@]2([C@H](C)Cc3ccc(OC)cc3)OCOC2=CC1=O`, for which the 50% inhibitory concentration (IC50) in series [1] amounted to 120 nM; in [2] it was 81 nM.

Consider `C=CC[C@H]1C[C@]2([C@@H](C)Cc3cc(NC(C)=O)c(OC)cc3F)OCOC2=CC1=O`, for which the IC50 in series [1] stood at 71 nM; in series [2] it was 52 nM.

Take `C=CC[C@H]1C[C@]2(C(C)Cc3ccc(F)cc3)OCOC2=CC1=O` (stereo partly specified): the IC50 in series [1] and in series [2] was above 20000 nM each time.

As to `C=CC[C@H]1C[C@]2(C(C)Cc3ccc(OCC)cc3)OCOC2=CC1=O` (stereo partly specified), the IC50 came out at 280 nM in series [1] and 650 nM in series [2].

On to `C=CC[C@H]1C[C@]2([C@@H](C)Cc3cc(C#N)c(OC)cc3F)OCOC2=CC1=O`, for which the values for the IC50 in series [1] and in series [2] were 150 nM and 37 nM, respectively.

As to `C=CC[C@H]1C[C@]2([C@@H](C)Cc3ccccc3)OCOC2=CC1=O`, the IC50 in [1] amounted to 9700 nM; in [2], 5100 nM.

For `C=CC[C@H]1C[C@]2([C@@H](C)Cc3cccc(OC)c3)OCOC2=CC1=O`, the figures for the IC50 in series [1] and in series [2] were 10600 nM and 8800 nM, respectively.

`C=CC[C@H]1C[C@]2([C@@H](C)Cc3cc(O)c(OC)cc3F)OCOC2=CC1=O`: the IC50 was 33 nM in series [1] and 9 nM in series [2].

On to `C=CC[C@H]1C[C@]2([C@@H](C)Cc3cc(N)c(OC)cc3F)OCOC2=CC1=O`, for which the IC50 worked out at 160 nM in series [1] and 29 nM in [2].

As to `C=CC[C@H]1C[C@]2([C@@H](C)Cc3ccc(OC)c(C#N)c3)OCOC2=CC1=O`, the IC50 in [1] stood at 340 nM; in [2], 180 nM.

Consider `C=CC[C@H]1C[C@]2([C@H](C)Cc3ccc(OC)c(F)c3F)OCOC2=CC1=O`, for which the IC50 was determined as 3300 nM in [1] and 3800 nM in series [2].

As for `C=CC[C@H]1C[C@]2([C@@H](C)Cc3ccc(OC)c(C)c3)OCOC2=CC1=O`, the concentration for half-maximal inhibition (IC50) stood at 630 nM in [1] and 410 nM in series [2].

For the compound `C=CC[C@H]1C[C@]2([C@@H](C)Cc3ccc(OC(C)=O)cc3)OCOC2=CC1=O`, the IC50 in series [1] and in [2] was above 20000 nM each time.

For the compound `C=CC[C@H]1C[C@]2([C@@H](C)Cc3ccc(OC)cc3)OCOC2=CC1=O`, the IC50 in series [1] amounted to 90 nM; in series [2], 20 nM.

Take `C=CC[C@H]1C[C@]2(C(C)Cc3ccc(OC)c(N)c3)OCOC2=CC1=O` (stereo partly specified): the IC50 in series [1] was 180 nM; in [2], 49 nM.

As to `C=CC[C@@H]1C[C@]2([C@H](C)Cc3ccc(OC)c(OC)c3)OCOC2=CC1=O`, the IC50 in [1] and in series [2] was above 4000 nM in each case.

Consider `C=CC[C@H]1C[C@]2([C@@H](C)Cc3ccc(OC)c(F)c3)OCOC2=CC1=O`, for which the figures for the IC50 in series [1] and in [2] were 90 nM and 8 nM, respectively.

Turning to `C=CC[C@H]1C[C@]2([C@H](C)Cc3c(F)cc(OC)cc3F)OCOC2=CC1=O`, the IC50 in series [1] came out at 2500 nM; in series [2], 320 nM.

Consider `C=CC[C@H]1C[C@]2([C@H](C)Cc3ccc(OC)c(OC)c3)OCOC2=CC1=O`, for which the IC50 was found to be 320 nM in series [1] and 300 nM in series [2].

Take `C=CC[C@H]1C[C@]2([C@@H](C)Cc3ccc(O)cc3)OCOC2=CC1=O`: the IC50 in series [1] and in series [2] was above 20000 nM each time.

In the case of `C=CC[C@H]1C[C@]2([C@H](C)Cc3cc(F)c(OC)cc3F)OCOC2=CC1=O`, the IC50 in series [1] stood at 35 nM; in [2] it was 10 nM.

Consider `C=CC[C@@H]1C[C@]2([C@@H](C)Cc3ccc(OC)c(OC)c3)OCOC2=CC1=O`, for which the IC50 in series [1] and in [2] was above 4000 nM each time.

Consider `C=CC[C@H]1C[C@]2([C@@H](C)Cc3cc(C)c(OC)cc3F)OCOC2=CC1=O`, for which the values for the IC50 in series [1] and in series [2] were 650 nM and 230 nM, respectively.

Regarding `C=CC[C@H]1C[C@]2([C@@H](C)Cc3cnc(OC)cc3F)OCOC2=CC1=O`, the IC50 in series [1] was above 20000 nM; in [2], 8000 nM.

For the compound `C=CC[C@H]1C[C@]2([C@@H](C)Cc3ccc(OC)c(C(N)=O)c3)OCOC2=CC1=O`, the IC50 in series [1] turned out to be 66 nM; in [2] it was 12 nM.
